In ChEMBL document CHEMBL1153156, “Pyrrole derivatives as potent inhibitors of lymphocyte-specific kinase: Structure, synthesis, and SAR” (Bioorg Med Chem Lett, 2010):

Columns and labels:
[1] = target: Cyclin-dependent kinase 1 (Homo sapiens, UniProt P06493); test: Inhibition of CDK1
[2] = Immunosuppressive activity in C57BL6/J mouse T cells cocultured with mitomycin C-treated BALB/c spleen cells assessed as inhibition of [3H]thymidine incorporation after 72 hrs by mixed lymphocyte reaction assay; type: functional
Method in brief: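 Nylon-wool-purified splenic and lymph node T cells from C57BL/6 mice (3 × 10⁵/well) cocultured with mitomycin-C-treated BALB/c spleen cells (2 × 10⁵/well), 37 °C, 5% CO₂, 72 h. Compounds added at culture start. ³H-thymidine pulse for last 4 h, incorporation counted. IC₅₀ from nine-point half-log concentration–response curves; mean of at least two independent experiments.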

[3] = target: Proto-oncogene tyrosine-protein kinase Src (Homo sapiens, UniProt P12931); test: Inhibition of Src
Sequence of Proto-oncogene tyrosine-protein kinase Src (P12931 2-536 limits assumed): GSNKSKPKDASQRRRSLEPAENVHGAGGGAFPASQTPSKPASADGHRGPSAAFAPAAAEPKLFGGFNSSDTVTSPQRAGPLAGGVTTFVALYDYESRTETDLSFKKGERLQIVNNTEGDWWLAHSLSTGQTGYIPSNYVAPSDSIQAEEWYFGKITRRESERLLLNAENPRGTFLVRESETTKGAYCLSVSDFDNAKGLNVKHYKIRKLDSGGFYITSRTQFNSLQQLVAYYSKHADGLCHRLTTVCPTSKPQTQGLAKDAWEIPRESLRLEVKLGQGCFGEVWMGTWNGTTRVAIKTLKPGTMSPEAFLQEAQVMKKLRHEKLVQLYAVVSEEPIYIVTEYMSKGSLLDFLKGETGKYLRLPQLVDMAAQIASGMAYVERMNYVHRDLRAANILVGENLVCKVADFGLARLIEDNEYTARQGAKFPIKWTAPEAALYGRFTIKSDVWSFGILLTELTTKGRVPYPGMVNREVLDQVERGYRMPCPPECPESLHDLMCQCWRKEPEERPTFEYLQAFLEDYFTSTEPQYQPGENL

[4] = target: Tyrosine-protein kinase Lck (Homo sapiens) (UniProt P06239); test: Inhibition of human recombinant Lck expressed in insect cells by Packard topcount method
Sequence of Tyrosine-protein kinase Lck (Homo sapiens) (P06239 2-509 limits assumed): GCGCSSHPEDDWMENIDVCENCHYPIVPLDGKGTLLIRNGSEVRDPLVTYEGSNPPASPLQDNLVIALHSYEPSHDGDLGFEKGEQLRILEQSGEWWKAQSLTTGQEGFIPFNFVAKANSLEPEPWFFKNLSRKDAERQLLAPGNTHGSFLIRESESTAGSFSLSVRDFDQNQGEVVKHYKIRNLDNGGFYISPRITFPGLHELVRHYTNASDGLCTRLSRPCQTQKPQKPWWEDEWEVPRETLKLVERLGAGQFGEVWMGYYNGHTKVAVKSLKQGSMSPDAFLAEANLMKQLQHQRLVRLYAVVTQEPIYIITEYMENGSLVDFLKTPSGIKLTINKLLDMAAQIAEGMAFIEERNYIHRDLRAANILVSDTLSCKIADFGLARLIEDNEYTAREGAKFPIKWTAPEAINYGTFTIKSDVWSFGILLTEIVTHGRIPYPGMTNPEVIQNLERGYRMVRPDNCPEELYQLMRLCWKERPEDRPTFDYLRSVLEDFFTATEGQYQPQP
Method in brief: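 Lck (5 ng/well) incubated with compound in 50 mM Hepes, 50 mM KCl, 25 mM MgCl₂, 5 mM MnCl₂, Na₃VO₄, 0.01% CHAPS, 1 mM DTT. Poly(Glu-Tyr) 4:1 substrate, ATP and ³³P-ATP added; 25 °C, 60 min. Stopped with 100 mM phosphoric acid, filtered onto membrane, scintillation counted. IC₅₀ from eight-point half-log curves; mean of at least two independent experiments.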

[5] = target: Tyrosine-protein kinase CSK (Homo sapiens, UniProt P41240); test: Inhibition of Csk
[6] = Inhibition of CAMK2
[7] = target: Dual specificity mitogen-activated protein kinase kinase 1 (Homo sapiens, UniProt Q02750); test: Inhibition of MEK1
Sequence of Dual specificity mitogen-activated protein kinase kinase 1 (Q02750 whole entry): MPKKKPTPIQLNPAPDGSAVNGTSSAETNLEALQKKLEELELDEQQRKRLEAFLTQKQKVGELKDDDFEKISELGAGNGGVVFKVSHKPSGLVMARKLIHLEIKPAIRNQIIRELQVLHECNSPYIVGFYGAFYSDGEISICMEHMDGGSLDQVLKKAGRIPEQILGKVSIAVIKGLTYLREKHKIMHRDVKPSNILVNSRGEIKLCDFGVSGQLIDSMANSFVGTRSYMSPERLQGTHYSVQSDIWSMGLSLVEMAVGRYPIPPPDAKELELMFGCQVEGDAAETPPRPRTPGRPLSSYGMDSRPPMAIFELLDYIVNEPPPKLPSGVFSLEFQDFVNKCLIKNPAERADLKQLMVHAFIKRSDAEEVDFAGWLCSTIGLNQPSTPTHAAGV

[8] = Selectivity ratio of IC50 for Src to IC50 for human recombinant Lck
[9] = Inhibition of PKA
[10] = target: T1, Tyrosine-protein kinase ZAP-70 (Homo sapiens, UniProt P43403); test: Inhibition of ZAP70
T1 sequence (P43403 whole entry): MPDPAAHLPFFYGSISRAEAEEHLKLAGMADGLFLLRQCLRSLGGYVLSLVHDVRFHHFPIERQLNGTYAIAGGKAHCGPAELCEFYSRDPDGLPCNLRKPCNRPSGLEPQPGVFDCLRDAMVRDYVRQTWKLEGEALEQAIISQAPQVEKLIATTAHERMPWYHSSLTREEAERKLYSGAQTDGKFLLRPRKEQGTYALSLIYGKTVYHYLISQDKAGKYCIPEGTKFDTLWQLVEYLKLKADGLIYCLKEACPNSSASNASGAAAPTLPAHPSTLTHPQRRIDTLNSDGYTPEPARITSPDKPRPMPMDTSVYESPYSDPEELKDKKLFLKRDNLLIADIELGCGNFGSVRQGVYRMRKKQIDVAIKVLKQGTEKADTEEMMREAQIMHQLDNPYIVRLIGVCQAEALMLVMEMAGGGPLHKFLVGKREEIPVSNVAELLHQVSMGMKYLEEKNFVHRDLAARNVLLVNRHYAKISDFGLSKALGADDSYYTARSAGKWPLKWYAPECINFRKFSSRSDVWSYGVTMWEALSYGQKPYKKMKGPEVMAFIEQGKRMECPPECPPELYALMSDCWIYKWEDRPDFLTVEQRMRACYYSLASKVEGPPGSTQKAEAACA

[11] = Selectivity ratio of IC50 for Csk to IC50 for human recombinant Lck
[12] = Inhibition of PKC
[13] = target: Tyrosine-protein kinase ABL1 (Homo sapiens, UniProt P00519); test: Inhibition of Abl
Sequence of Tyrosine-protein kinase ABL1 (P00519 whole entry): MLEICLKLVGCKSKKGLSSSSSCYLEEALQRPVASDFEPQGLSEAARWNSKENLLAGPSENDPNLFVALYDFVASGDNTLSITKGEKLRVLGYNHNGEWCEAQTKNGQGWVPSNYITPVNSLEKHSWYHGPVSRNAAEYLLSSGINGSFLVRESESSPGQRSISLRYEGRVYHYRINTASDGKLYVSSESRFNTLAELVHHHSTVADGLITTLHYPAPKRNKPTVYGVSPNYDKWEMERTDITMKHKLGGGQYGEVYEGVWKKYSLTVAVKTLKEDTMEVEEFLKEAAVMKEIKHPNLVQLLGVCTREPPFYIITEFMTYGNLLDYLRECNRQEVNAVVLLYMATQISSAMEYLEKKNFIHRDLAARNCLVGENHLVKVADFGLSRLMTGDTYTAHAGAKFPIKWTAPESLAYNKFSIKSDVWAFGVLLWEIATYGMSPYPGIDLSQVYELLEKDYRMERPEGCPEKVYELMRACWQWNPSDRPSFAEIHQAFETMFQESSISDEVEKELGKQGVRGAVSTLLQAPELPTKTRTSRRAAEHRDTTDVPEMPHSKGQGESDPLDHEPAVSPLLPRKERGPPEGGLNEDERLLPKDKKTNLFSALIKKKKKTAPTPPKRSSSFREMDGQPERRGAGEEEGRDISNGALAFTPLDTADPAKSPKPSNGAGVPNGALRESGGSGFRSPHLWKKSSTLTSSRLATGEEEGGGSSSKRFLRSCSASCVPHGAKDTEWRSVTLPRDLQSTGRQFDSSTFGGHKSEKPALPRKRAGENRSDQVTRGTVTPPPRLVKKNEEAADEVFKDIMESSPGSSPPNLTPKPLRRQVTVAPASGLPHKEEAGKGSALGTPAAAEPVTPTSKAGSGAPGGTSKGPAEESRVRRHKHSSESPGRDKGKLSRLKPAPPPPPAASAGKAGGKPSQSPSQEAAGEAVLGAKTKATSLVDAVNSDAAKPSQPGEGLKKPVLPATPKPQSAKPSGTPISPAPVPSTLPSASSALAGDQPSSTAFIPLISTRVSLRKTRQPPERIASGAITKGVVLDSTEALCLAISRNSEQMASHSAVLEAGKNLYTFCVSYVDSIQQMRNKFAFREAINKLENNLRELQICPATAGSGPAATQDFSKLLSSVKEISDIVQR

[14] = target: RAC-alpha serine/threonine-protein kinase (Homo sapiens, UniProt P31749); test: Inhibition of PKB
Sequence of RAC-alpha serine/threonine-protein kinase (P31749 whole entry): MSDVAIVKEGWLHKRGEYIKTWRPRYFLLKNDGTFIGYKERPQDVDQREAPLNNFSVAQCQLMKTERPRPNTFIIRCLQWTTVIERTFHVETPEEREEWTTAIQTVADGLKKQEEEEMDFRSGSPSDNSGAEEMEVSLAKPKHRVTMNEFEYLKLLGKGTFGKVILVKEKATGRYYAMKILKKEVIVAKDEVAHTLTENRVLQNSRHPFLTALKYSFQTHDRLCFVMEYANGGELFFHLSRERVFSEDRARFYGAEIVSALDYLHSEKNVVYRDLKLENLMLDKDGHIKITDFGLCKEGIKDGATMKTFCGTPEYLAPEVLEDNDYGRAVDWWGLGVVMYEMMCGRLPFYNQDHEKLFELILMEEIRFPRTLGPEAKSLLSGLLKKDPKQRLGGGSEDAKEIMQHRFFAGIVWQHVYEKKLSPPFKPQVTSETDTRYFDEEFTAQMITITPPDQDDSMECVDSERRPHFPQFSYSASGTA

Sequence of Cyclin-dependent kinase 1 (P06493 whole entry): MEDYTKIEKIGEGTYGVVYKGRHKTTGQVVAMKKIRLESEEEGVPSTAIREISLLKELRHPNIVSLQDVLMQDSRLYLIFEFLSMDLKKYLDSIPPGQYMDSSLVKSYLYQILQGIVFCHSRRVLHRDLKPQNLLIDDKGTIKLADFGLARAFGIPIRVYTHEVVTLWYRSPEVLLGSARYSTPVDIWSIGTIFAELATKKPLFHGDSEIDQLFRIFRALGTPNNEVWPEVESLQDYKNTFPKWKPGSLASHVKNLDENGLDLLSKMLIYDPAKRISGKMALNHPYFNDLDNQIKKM

IC50 [2]	C50 [4]	SMILES	also measured
>1000 nM	92 nM	CN(Cc1c(Cl)cccc1Cl)c1ccc(-c2[nH]c(C(=O)c3c(F)cccc3F)c(N)c2C(N)=O)cc1	–
>1000 nM	6.1 nM	NC(=O)c1c(-c2ccc(OCc3ccccc3)cc2)[nH]c(C(=O)c2c(F)cccc2F)c1N	–
–	1.8 nM	Cc1ccc(C(=O)c2[nH]c(-c3ccc(Oc4ccccc4)cc3)c(C(N)=O)c2N)c(C)c1	–
–	13 nM	Cc1cc(C)cc(C(=O)c2[nH]c(-c3ccc(Oc4ccccc4)cc3)c(C(N)=O)c2N)c1	–
–	19 nM	NC(=O)c1c(-c2ccc(Oc3ccccc3)cc2)[nH]c(C(=O)c2cc(Cl)ccc2Cl)c1N	–
–	> 100 nM	COc1ccc(-c2[nH]c(C(=O)c3c(F)cccc3F)c(N)c2C(N)=O)cc1	–
–	7 nM	NC(=O)c1c(-c2ccc(Oc3ccccc3)cc2)[nH]c(C(=O)c2ccc(Cl)cc2)c1N	–
–	5 nM	NC(=O)c1c(-c2ccc(Oc3ccccc3)cc2)[nH]c(C(=O)c2cccc(F)c2)c1N	–
150 nM	2.5 nM	NC(=O)c1c(-c2ccc(Oc3ccccc3)cc2)[nH]c(C(=O)c2ccccc2Br)c1N	–
–	49 nM	NC(=O)c1c(-c2ccc(Oc3ccccc3)cc2)[nH]c(C(=O)c2ccc(Oc3ccccc3)cc2)c1N	–
–	6.3 nM	NC(=O)c1c(-c2ccc(Oc3ccccc3)cc2)[nH]c(C(=O)c2cccc(Cl)c2)c1N	–
–	2.3 nM	NC(=O)c1c(-c2ccc(Oc3ccccc3)cc2)[nH]c(C(=O)c2ccc(Cl)cc2Cl)c1N	–
69 nM	1.8 nM	NC(=O)c1c(-c2ccc(Oc3ccccc3)cc2)[nH]c(C(=O)c2ccccc2Cl)c1N	–
–	10 nM	Cc1ccc(C)c(C(=O)c2[nH]c(-c3ccc(Oc4ccccc4)cc3)c(C(N)=O)c2N)c1	–
110 nM	2.6 nM	Cc1cccc(C(=O)c2[nH]c(-c3ccc(Oc4ccccc4)cc3)c(C(N)=O)c2N)c1C	–
–	93 nM	NC(=O)c1c(-c2ccc(NCc3cc(Cl)ccc3Cl)cc2)[nH]c(C(=O)c2c(F)cccc2F)c1N	–

Continued, molecule first:

SMILES	IC50 [2]	C50 [4]	also measured
NC(=O)c1c(-c2ccc(Oc3ccccc3)cc2)[nH]c(C(=O)c2c(F)cccc2F)c1N	31 nM	1.3 nM	IC50 [1]: > 10000 nM; IC50 [3]: 23 nM; IC50 [5]: 4.5 nM; IC50 [6]: > 10000 nM; IC50 [7]: > 10000 nM; Ratio IC50 [8]: > 17; IC50 [9]: > 10000 nM; IC50 [10]: > 10000 nM; Ratio IC50 [11]: > 3; IC50 [12]: > 10000 nM; IC50 [13]: > 10000 nM; IC50 [14]: > 10000 nM
NC(=O)c1c(-c2ccc(Oc3ccccc3)cc2)[nH]c(C(=O)c2c(F)cc(F)cc2F)c1N	62 nM	1.8 nM	–
Cc1cccc(C(=O)c2[nH]c(-c3ccc(Oc4ccccc4)cc3)c(C(N)=O)c2N)c1	420 nM	4 nM	–
Cc1ccc(C(=O)c2[nH]c(-c3ccc(Oc4ccccc4)cc3)c(C(N)=O)c2N)cc1	180 nM	2.8 nM	–
NC(=O)c1c(-c2ccc(Oc3ccccc3)cc2)[nH]c(C(=O)c2ccccc2)c1N	–	11 nM	–
Cc1ccccc1C(=O)c1[nH]c(-c2ccc(Oc3ccccc3)cc2)c(C(N)=O)c1N	180 nM	2.7 nM	–
NC(=O)c1c(-c2ccc(Oc3ccccc3)cc2)[nH]c(C(=O)c2cc(Cl)cc(Cl)c2)c1N	–	38 nM	–
NC(=O)c1c(-c2ccc(N)cc2)[nH]c(C(=O)c2c(F)cccc2F)c1N	>1000 nM	> 100 nM	–
NC(=O)c1c(-c2ccc(NCC3CCCCC3)cc2)[nH]c(C(=O)c2c(F)cccc2F)c1N	–	74 nM	–
NC(=O)c1c(-c2ccc(NCc3ccccc3)cc2)[nH]c(C(=O)c2c(F)cccc2F)c1N	–	6.4 nM	–
NC(=O)c1c(-c2ccc(Oc3ccccc3)cc2)[nH]c(C(=O)c2cccc(Br)c2)c1N	–	6.2 nM	–
COc1ccccc1C(=O)c1[nH]c(-c2ccc(Oc3ccccc3)cc2)c(C(N)=O)c1N	–	9.4 nM	–
NC(=O)c1c(-c2ccc(NCc3c(Cl)cccc3Cl)cc2)[nH]c(C(=O)c2c(F)cccc2F)c1N	31 nM	0.92 nM	–
NC(=O)c1c(-c2ccc(Oc3ccccc3)cc2)[nH]c(C(=O)c2cccc(Cl)c2Cl)c1N	45 nM	1.2 nM	–
NC(=O)c1c(-c2ccc(Oc3ccccc3)cc2)[nH]c(C(=O)c2ccccc2C(F)(F)F)c1N	68 nM	3.5 nM	–
NC(=O)c1c(-c2ccc(Oc3ccccc3)cc2)[nH]c(C(=O)c2ccc(Br)cc2)c1N	–	5.9 nM	–
Cc1cccc(Cl)c1CNc1ccc(-c2[nH]c(C(=O)c3c(F)cccc3F)c(N)c2C(N)=O)cc1	56 nM	3.6 nM	–
NC(=O)c1c(-c2ccc(NC(=O)c3ccccc3)cc2)[nH]c(C(=O)c2c(F)cccc2F)c1N	–	> 100 nM	–
NC(=O)c1c(-c2ccc(OCc3c(Cl)cccc3Cl)cc2)[nH]c(C(=O)c2c(F)cccc2F)c1N	>1000 nM	> 100 nM	–
NC(=O)c1c(-c2ccc(Oc3ccccc3)cc2)[nH]c(C(=O)c2ccccc2F)c1N	–	1.5 nM	–
NC(=O)c1c(-c2ccc(Oc3ncccn3)cc2)[nH]c(C(=O)c2c(F)cccc2F)c1N	–	> 100 nM	–
NC(=O)c1c(-c2ccc(Oc3ccccc3)cc2)[nH]c(C(=O)c2ccc(F)cc2)c1N	–	10 nM	–
